According to ChEMBL document CHEMBL1681691, “Synthesis and biological activity of amino acid conjugates of abscisic acid” (Bioorg Med Chem, 2011):
The source made the active and inactive calls. The rule behind the calls is not given here.

Experiments:
Oryza sativa [1] = test: Inhibition of seedling elongation in Oryza sativa after 7 days
Oryza sativa [2] = test: Inhibition of seedling elongation in Oryza sativa at 100 uM after 7 days
Spinacia oleracea [3] = test: Inhibition of seed germination in Spinacia oleracea at 100 uM after 24 hrs
Arabidopsis thaliana [4] = test: Inhibition of seed germination in Arabidopsis thaliana at 10 uM after 24 hrs; assay type: functional
Outline: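 Arabidopsis Col-0 seeds, 25 per test, sterilized in 70% EtOH for 30 min then EtOH for 1 min. Seeds were soaked in 250 µl test solution and chilled 3 days at 5 °C in the dark, then germinated on filter paper under continuous light for 24 h at 22 °C. Scored as % with emerged radicle; run twice. Single-concentration test at 10 µM.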

[5] = Chemical stability of the compound at 25 degC after 7 days; assay type: physicochemical; conditions: 168 h
Outline: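 Compound at 100 µM in 2 ml aqueous solution, prepared as for the rice growth assay, held in a capped glass tube at 25 °C under continuous light for 7 days, then analysed by reverse-phase HPLC.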

[6] = target: T1, IAA-amino acid hydrolase ILR1-like 4 (Arabidopsis thaliana) (UniProt O04373); test: Activity at GST-tagged IAR3 of Arabidopsis thaliana assessed as ABA release per mg of protein after 5 hrs by HPLC
T1 sequence (whole entry): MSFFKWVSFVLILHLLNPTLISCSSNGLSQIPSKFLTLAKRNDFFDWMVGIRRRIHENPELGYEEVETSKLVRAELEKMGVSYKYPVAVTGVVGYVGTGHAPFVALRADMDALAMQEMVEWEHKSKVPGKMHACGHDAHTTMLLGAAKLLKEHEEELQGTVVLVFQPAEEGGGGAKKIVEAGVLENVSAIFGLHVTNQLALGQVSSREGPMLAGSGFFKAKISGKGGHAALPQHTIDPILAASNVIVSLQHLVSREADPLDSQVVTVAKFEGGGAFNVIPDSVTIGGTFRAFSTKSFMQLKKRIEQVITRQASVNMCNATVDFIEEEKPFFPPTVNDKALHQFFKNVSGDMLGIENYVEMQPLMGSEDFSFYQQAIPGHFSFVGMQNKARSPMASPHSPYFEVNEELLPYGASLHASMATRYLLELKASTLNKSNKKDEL
Outline: (§1)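 Recombinant Arabidopsis GST-IAR3 expressed in E. coli BL21(DE3) (IPTG 50 µM, overnight at 18 °C) and purified on glutathione-agarose. Substrate at 1 mM was preincubated 5 min at 30 °C in 50 mM Tris-HCl pH 8.0 with 1 mM DTT and 1 mM MnCl2. Reaction started with 15 ng/µl enzyme at 30 °C, sampled up to 5 h (some substrates 7 or 24 h), quenched in MeOH/1% AcOH, cleaned on cartridge, HPLC at 254 nm.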

Lactuca sativa [7] = test: Inhibition of seed germination in Lactuca sativa at 100 uM after 24 hrs; assay type: functional
Spinacia oleracea [8] = test: Inhibition of seed germination in Spinacia oleracea at 100 uM after 24 hrs; assay type: functional
Outline: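 Spinach cv. Jiromaru seeds sterilized with EtOH for 5 min and rinsed in running tap water for 2 h. Placed on filter paper wetted with 2 ml test solution in a Petri dish, held 2 days at 5 °C, then germinated 24 h at 22 °C under continuous light. Single-concentration test at 100 µM.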

Arabidopsis thaliana [9] = test: Inhibition of seed germination in Arabidopsis thaliana after 24 hrs; assay type: functional, organism-based
Lactuca sativa [10] = test: Inhibition of seed germination in Lactuca sativa after 24 hrs; assay type: functional, organism-based
[11] = target: T1, IAA-amino acid hydrolase ILR1-like 4 (Arabidopsis thaliana); test: Activity at GST-tagged IAR3 of Arabidopsis thaliana assessed as ABA release per mg of protein after 7 hrs by HPLC
Outline: as §1

Oryza sativa [12] = test: Metabolic stability in Oryza sativa seedling assessed as ABA-d6 release per mg of protein after 4 days by LC-MS; assay type: ADME, organism-based; conditions: in vivo, 96 h
[13] = target: T1, IAA-amino acid hydrolase ILR1-like 4 (Arabidopsis thaliana); test: Activity at GST-tagged IAR3 of Arabidopsis thaliana assessed as IAA release per mg of protein after 5 hrs by HPLC
Outline: as §1

SMILES	IC50 (Oryza sativa [1])	inhibition at 100 µM (Oryza sativa [2])	also measured
CC1=CC(=O)CC(C)(C)[C@@]1(O)/C=C/C(C)=C\C(=O)N[C@@H](CCC(N)=O)C(=O)O	8.3 µM	> 80%	inhibition (Spinacia oleracea [3]): Active
CC1=CC(=O)CC(C)(C)[C@@]1(O)/C=C/C(C)=C\C(=O)N[C@@H](C)C(=O)O	7 µM	> 80%	inhibition (Arabidopsis thaliana [4]): Active; Stability [5]: Stable; Activity [6]: 310 nmol/h/mg
CC1=CC(=O)CC(C)(C)[C@@]1(O)/C=C/C(C)=C\C(=O)N[C@@H](CC(=O)O)C(=O)O	6.4 µM	> 80%	–
CC1=CC(=O)CC(C)(C)[C@@]1(O)/C=C/C(C)=C\C(=O)O [(+)-ABSCISIC ACID]	2.1 µM	100%	inhibition at 10 µM (Arabidopsis thaliana [4]): 100%; inhibition at 100 µM (Lactuca sativa [7]): 100%; inhibition at 100 µM (Spinacia oleracea [8]): 100%; IC50 (Arabidopsis thaliana [9]): 0.2 µM; IC50 (Lactuca sativa [10]): 5.7 µM
CC1=CC(=O)CC(C)(C)[C@@]1(O)/C=C/C(C)=C\C(=O)N[C@@H](CO)C(=O)O	13 µM	> 80%	–
CC1=CC(=O)CC(C)(C)[C@@]1(O)/C=C/C(C)=C\C(=O)NCC(=O)O	5.7 µM	> 80%	Activity [6]: 230 nmol/h/mg
CSCC[C@H](NC(=O)/C=C(C)\C=C\[C@@]1(O)C(C)=CC(=O)CC1(C)C)C(=O)O	16 µM	> 80%	Activity [11]: 22 nmol/h/mg
[2H]C([2H])([2H])C1(C([2H])([2H])[2H])CC(=O)C=C(C)[C@]1(O)/C=C/C(C)=C\C(=O)N[C@H](C)C(=O)O	–	–	Stability (Oryza sativa [12]): Stable
C[C@H](NC(=O)Cc1c[nH]c2ccccc12)C(=O)O	–	–	Activity [13]: 2100 nmol/h/mg
CC1=CC(=O)CC(C)(C)[C@@]1(O)/C=C/C(C)=C\C(=O)N[C@@H](CCC(=O)O)C(=O)O	–	–	inhibition (Spinacia oleracea [3]): Active
[2H]C([2H])([2H])C1(C([2H])([2H])[2H])CC(=O)C=C(C)[C@]1(O)/C=C/C(C)=C\C(=O)N[C@@H](C)C(=O)O	–	–	Stability (Oryza sativa [12]): Unstable
CC1=CC(=O)CC(C)(C)[C@@]1(O)/C=C/C(C)=C\C(=O)N[C@@H](CC(N)=O)C(=O)O	9.3 µM	> 80%	Activity [11]: 19 nmol/h/mg
